MEKK2 mut-MEK5 – signal of MEK5 binding to mutant human MEKK2 PB1 domain; actives 0.35% (n = 290,000); bead flow cytometry, Alexa488-MEK5 binding to MEKK2 mutant; percent response, % at 10 µM; in the data active = percent response above about 24%, passing the limit was not always enough
MEKK2 WT-MEK5 – raises or lowers MEK5 binding to wildtype human MEKK2 PB1 domain; bead flow cytometry, Alexa488-MEK5 binding to MEKK2 WT; actives lie on both sides; actives 1.1% (n = 290,000); Q9Y2U5; binding response (% of control), % at 10 µM; in the data active = binding response below about 67% or above about 130%
T cruzi inh – T. cruzi replication inhibition. actives 1.4% (n = 300,000). inhibition, % (no concentration beside the values). T. cruzi beta-gal in NIH3T3, luminescence, 90 h;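 active = mean inhibition across valid replicates above about 55%, limit read from the data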;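 also: signal also drops with host cell toxicity which is not excluded here; 0% = plate median of DMSO wells and 100% = zero luminescence signal; higher percent means less beta-gal luminescence so fewer parasites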
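Test system: β-gal T. cruzi (Tulahuen C4) inside NIH/3T3 cells / Quantity: 5,000 cells/well / Measured by: luminescence from GalScreen with 0.05% NP40, read after 60 min / Medium: DMEM plus 2% FBS / Measure: parasite load inhibition, % / Reagent: Tulahuen C4 trypomastigotes, 5000/well / Schedule: co-culture of at least 90 h after 3 h attachment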
DNA FID counter – fluorescent intercalator displacement, NS3 helicase counter-screen; DNA fluorescent intercalator displacement, fluorescence; inhibition, % at 7.9 µM; actives 0.17% (n = 290,000); in the data active = inhibition above about 37%;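 also: 0% = vehicle and 100% = reference compound; higher means more ethidium bromide displaced from hairpin DNA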
MEKK3 PB1 HTS – modulators (inhibitors or enhancers) of MEK5 binding to human MEKK3 PB1 domain; Q99759; bead-based flow cytometry, Alexa488-MEK5 binding to MEKK3; actives lie on both sides; 0 = blocked by unlabeled MEK5, 100 = vehicle; binding response (% of control), % at 10 µM; actives 1.4% (n = 290,000); AID 1529;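 active = binding response more than 3 SD above or below the average of its plate-row segment, actives on both sides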;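 also: Alexa488 bead fluorescence after subtracting the streptavidin-only scavenger bead signal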
Target sequence (Q99759 whole entry, looked up, the tested form may be a part): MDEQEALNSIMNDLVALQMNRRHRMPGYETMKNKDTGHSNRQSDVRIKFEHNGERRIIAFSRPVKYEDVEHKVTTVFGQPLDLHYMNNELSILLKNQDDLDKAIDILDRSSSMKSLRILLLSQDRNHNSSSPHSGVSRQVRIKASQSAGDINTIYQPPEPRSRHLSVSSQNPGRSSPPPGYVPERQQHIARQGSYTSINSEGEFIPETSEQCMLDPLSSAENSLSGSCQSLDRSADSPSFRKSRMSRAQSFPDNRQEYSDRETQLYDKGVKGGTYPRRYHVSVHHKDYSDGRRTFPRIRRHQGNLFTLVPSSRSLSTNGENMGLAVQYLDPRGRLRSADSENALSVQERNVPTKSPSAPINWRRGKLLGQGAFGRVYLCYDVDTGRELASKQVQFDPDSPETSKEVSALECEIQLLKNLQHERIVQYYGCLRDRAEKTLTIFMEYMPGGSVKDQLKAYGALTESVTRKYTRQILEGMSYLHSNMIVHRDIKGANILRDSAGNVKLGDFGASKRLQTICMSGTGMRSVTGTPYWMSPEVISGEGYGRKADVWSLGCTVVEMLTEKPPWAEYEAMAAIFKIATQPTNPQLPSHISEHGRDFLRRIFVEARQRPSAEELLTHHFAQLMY
NS3 helicase inh – blocks Hepatitis C virus NS3 helicase unwinding; NS3 helicase DNA unwinding, Cy5 molecular beacon fluorescence; inhibition, % at 10.9 µM; actives 0.56% (n = 290,000); AID 1800;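 active = inhibition above the mean of all tested compounds plus 3 SD, set per campaign, cut at about 35% in these data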;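 also: 0% = DMSO wells and 100% = thioflavine S control wells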
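Test system: hepatitis C virus NS3 helicase domain fragment enzyme. Also added: annealed dual-labelled DNA beacon duplex, ATP-started. Timing: 60 min unwinding reaction at 25 °C after ATP addition. Technique: Cy5 fluorescence. Measure: % inhibition of unwinding.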
MEKK2wt confirm – raises or lowers MEK5 binding to wildtype human MEKK2, retest. actives 2.4% (n = 5,900). shares compounds with MEKK3 PB1 HTS. AID 1892. bead flow cytometry, Alexa488-MEK5 binding to MEKK2 WT; actives lie on both sides. binding response (% of control), % at 10 µM; in the data active = binding response below about 16% or above about 210%; inactive = in between
MEKK2mut confirm – signal of MEK5 binding to mutant human MEKK2, retest; shares compounds with MEKK3 PB1 HTS; bead flow cytometry, Alexa488-MEK5 binding to MEKK2 mutant; percent response, % at 10 µM; actives 2% (n = 5,900); AID 1893; in the data active = percent response mostly above about 71%, no sharp cut-off; inactive = mostly below about 38%;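 also: higher means compound restores mutant binding toward wildtype level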
MEKK3 confirm – MEKK3-MEK5 PB1 inhibition, single concentration confirmation; shares compounds with MEKK3 PB1 HTS; bead flow cytometry, Alexa488-MEK5 binding to MEKK3; stronger effect = lower value; binding response (% of control), % at 10 µM; actives 1.8% (n = 5,900); AID 1894;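 active = binding response below 72% of control, or above a set upper limit, though filed actives all read lower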;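 also: 100% = DMSO only wells and 0% = binding blocked by excess unlabeled MEK5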
* marks the source's active call; other numbers are inactive results; . = not tested or not shown; ! = repeats disagree; [ ] = dose if it differs, or a comment. In the library only some 4.1% were active in any assay of this set; here they are far more common.

SMILES	MEKK2 mut-MEK5	MEKK2 WT-MEK5	T cruzi inh	DNA FID counter	MEKK3 PB1 HTS	NS3 helicase inh	MEKK2wt confirm	MEKK2mut confirm	MEKK3 confirm
OCCNCc1ccc(OCc2ccc(Cl)cc2Cl)cc1	27.0	138.0*	31.3	32.5	101.0	-52.6	124.0	6.0	98.0
Cc1ccc(Cl)cc1NC(=O)NCc1cccnc1	-5.0	95.0	-1.3	-6.1	99.0	-7.8	.	.	.
Cc1[nH]c2ccccc2c1C(Nc1nccs1)c1ccncc1 (stereo not drawn)	0.0	105.0	7.1	-3.1	138.0*	-11.2	103.0	0.0	102.0
Oc1ccc(Nc2nnc(-c3ccc(O)cc3)c3ccccc23)cc1	-6.0	92.0	0.7	-14.6	101.0	3.2	.	.	.
CCOC(=O)/C(=N/Nc1ccccc1)Sc1nnnn1-c1ccc(C)cc1	4.0	105.0	-7.7	-29.2	129.0*	6.0	100.0	-2.0	97.0
COc1cccc(NC(=O)CN2C(=O)c3cccnc3Oc3ccc(Cl)cc32)c1	0.0	98.0	16.6	-30.1	101.0	-6.7	.	.	.
Nc1c2c(nc3sc4c(c13)CCCCC4)CCCCC2	1.0	111.0	3.5	-2.2	139.0*	-3.3	107.0	2.0	101.0
COc1ccc2cc(S(=O)(=O)NC3CC(C)(C)NC(C)(C)C3)ccc2c1	8.0	109.0	27.7	12.2	101.0	-10.9	.	.	.
CCn1c(SCC(=O)NNC(=O)c2ccccc2)nnc1-c1ccco1	-13.0	68.0	-7.3	-6.2	73.0*[inhibitor]	-9.7	99.0	-6.0	99.0
CCN(CC(=O)Nc1c(F)cccc1F)C(=O)c1cccc(S(=O)(=O)NCc2ccccc2)c1	.	.	-4.1	.	.	.	.	.	.
NS(=O)(=O)c1ccc(CCNCc2ccccc2OCc2ccc(Cl)cc2)cc1	8.0	145.0*	15.6	26.1	106.0	-65.6	129.0	16.0	108.0
COc1ccc(CNC(=O)C2CCCN(S(=O)(=O)c3ccc4c(c3)C(C)(C)C(=O)N4C)C2)cc1 (stereo not drawn)	-22.0	0.0*[inhibitor]	3.9	-49.1	2.0*[inhibitor]	-0.8	101.0	5.0	97.0
COc1cc(CCC(=O)OCC(=O)Nc2nc(C)c(Cl)cc2Cl)cc(OC)c1OC	-32.0	12.0*[inhibitor]	-19.3	-34.2	102.0	-4.7	95.0	-10.0	97.0
Cc1ccc(-c2cc(N)n(-c3ccc(C)cc3)n2)cc1	7.0	104.0	18.5	-9.8	107.0	9.0	.	.	.
CC(NC(=O)Nc1ccc([N+](=O)[O-])cc1)C(c1ccccc1)N1CCOCC1 (stereo not drawn)	-1.0	96.0	-6.3	1.4	98.0	-9.2	.	.	.
CCN1CCN(Cc2ccc(NC(=O)c3ccc(C)c(NC(=O)C(=O)c4c[nH]c5ccccc45)c3)cc2C(F)(F)F)CC1	95.0*	301.0*	47.7	30.4	113.0	-103.0	239.0*	172.0*	113.0
CCOC(=O)C1=C(NC(=S)NC(=O)c2ccccc2)c2ccccc2CC1(C)CC (stereo not drawn)	1.0	30.0*[inhibitor]	-19.7	-18.1	94.0	-5.8	98.0	0.0	101.0
O=C(O)CCCC(=O)N1N=C(c2ccccc2)CC1c1ccc2nccnc2c1 (stereo not drawn)	2.0	106.0	-6.0	-39.0	136.0*	-9.1	99.0	2.0	99.0
Cn1c(=O)c2ncn(CC(=O)N/N=C/c3ccco3)c2n(C)c1=O	0.0	108.0	-11.1	-3.1	140.0*	8.5	110.0	2.0	101.0
Cc1ccccc1CN(C)C(=O)c1ccc2ccccc2n1	4.0	107.0	-11.7	-24.8	103.0	4.5	.	.	.
CCOC(=O)N1CCC(N(CCN(C)C)C(=S)Nc2ccccc2C)CC1	1.0	108.0	-20.0	2.4	130.0*	1.4	108.0	12.0	106.0
N#C/C(=C/c1ccc(N2CCCC2)c([N+](=O)[O-])c1)c1nc2ccccc2[nH]1	-3.0	91.0	11.4	1.3	97.0	-2.2	.	.	.
COCC(=O)Nc1nnc(-c2ccc(C(C)(C)C)cc2)s1	6.0	118.0	4.1	-19.6	144.0*	1.5	102.0	-14.0	98.0
O=C(Nc1ccc(-c2nnc3n2CCCCC3)cc1)c1ccco1	2.0	97.0	-9.0	-29.0	95.0	2.3	.	.	.
O=C(CSc1ccc(-c2ccccn2)nn1)c1ccccc1	-20.0	77.0	6.4	-3.4	84.0	-22.5	.	.	.
SMILES	MEKK2 mut-MEK5	MEKK2 WT-MEK5	T cruzi inh	DNA FID counter	MEKK3 PB1 HTS	NS3 helicase inh	MEKK2wt confirm	MEKK2mut confirm	MEKK3 confirm
CCc1cccc(NC(=S)N(CCOC)C2CCN(C(C)=O)CC2)c1	34.0*	118.0	-6.8	-12.4	123.0*	-1.9	110.0	11.0	110.0
Cc1ccnc(NC(=O)Cn2c(=O)oc3ccccc32)c1	0.0	97.0	-10.2	-4.8	99.0	6.0	.	.	.
CC(OC(=O)CNC(=O)c1ccc2ccccc2c1)C(=O)N(C)C1CCCCC1 (stereo not drawn)	.	.	-10.5	.	.	.	.	.	.
CCN1CCN(CCOc2ccc(Br)cc2C)CC1	-6.0	97.0	48.4	26.9	93.0	-36.6	.	.	.
N#C/C(=C\c1cc(Br)ccc1F)C(=O)NC1CC1	5.0	106.0	-5.2	-4.1	102.0	-0.1	.	.	.
CCc1nc2sccc2c(=O)[nH]1	-4.0	93.0	-3.0	-9.1	98.0	6.4	.	.	.
CCCOc1ccc2c(c1)C(=NN=C(N)N)c1cc(OCCC)ccc1-2	32.0*	191.0*	39.0	18.3	99.0	-67.5	249.0*	88.0*	111.0
COc1ccccc1C(=O)N/C(=C\c1ccc(Br)cc1)C(=O)NCCO	6.0	126.0	-9.5	-11.0	129.0*	4.8	106.0	9.0	106.0
CCN(CC)CCNc1nc2cc(OC)c(OC)cc2c2nc(-c3ccccc3)nn12	10.0	143.0*	64.7*	28.4	108.0	3.7	111.0	3.0	95.0
CC(=O)[C@]1(O)Cc2c(O)c3c(c(O)c2[C@@H](O[C@H]2C[C@H](N)[C@H](O)[C@H](C)O2)C1)C(=O)c1ccccc1C3=O	30.0*	25.0*	54.6*	.	105.0	.	104.0	2.0	101.0
CCOc1ccc(CCNC(=O)COC(=O)c2cccnc2SC)cc1OCC	.	.	1.3	.	.	.	.	.	.
Cc1cc(OCC(=O)NC2CCCCC2)ccc1Cl	2.0	105.0	-0.6	-22.3	147.0*	11.1	107.0	3.0	102.0

Screening data as filed in PubChem BioAssay.
